# Measurements reported in publication PMC4944842 (Molecular cancer therapeutics, 2010).
# Assays:
# Rock-II = Rock-II (Homo sapiens, UniProt O75116); experiment: Kinase profiling at 10 µmol/L; type: biochemical; details: read-out: activity remaining
# Method in brief: (§1)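 Millipore profiling covered 50 human kinases. Test compound was tested at 10 µmol/L, with ATP at the Km of each enzyme. Readout was % kinase activity remaining.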
# p70S6K = p70S6K (Homo sapiens, UniProt P23443); experiment: Kinase enzyme assay; type: biochemical; details: read-out: activity remaining
# p70S6K, sequence (P23443 whole entry): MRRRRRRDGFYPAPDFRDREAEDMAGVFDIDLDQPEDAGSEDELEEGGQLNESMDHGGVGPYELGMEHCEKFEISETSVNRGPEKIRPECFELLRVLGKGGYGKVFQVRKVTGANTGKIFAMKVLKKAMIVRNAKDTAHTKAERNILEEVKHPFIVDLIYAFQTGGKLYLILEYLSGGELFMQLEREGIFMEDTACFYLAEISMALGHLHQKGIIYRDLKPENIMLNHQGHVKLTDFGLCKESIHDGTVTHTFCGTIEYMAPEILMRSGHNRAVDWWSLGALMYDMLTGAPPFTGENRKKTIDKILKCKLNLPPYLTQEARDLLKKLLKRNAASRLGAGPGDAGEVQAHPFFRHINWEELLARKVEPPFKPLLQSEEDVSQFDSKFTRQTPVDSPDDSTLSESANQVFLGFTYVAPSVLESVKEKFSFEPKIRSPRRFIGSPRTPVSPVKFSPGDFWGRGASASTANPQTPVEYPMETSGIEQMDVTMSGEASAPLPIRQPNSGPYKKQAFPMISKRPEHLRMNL
# Method in brief: as §1
# [1] = tested on: panel of kinases representative of the human protein kinome; experiment: Kinase profiling at 10 µmol/L against panel of kinases; type: biochemical; details: ATP at Km
# Method in brief: as §1
# CHK2 = CHK2 (Homo sapiens, UniProt O96017); experiment: Kinase profiling at 10 µmol/L; type: biochemical; details: read-out: activity remaining
# CHK2, sequence (O96017 whole entry): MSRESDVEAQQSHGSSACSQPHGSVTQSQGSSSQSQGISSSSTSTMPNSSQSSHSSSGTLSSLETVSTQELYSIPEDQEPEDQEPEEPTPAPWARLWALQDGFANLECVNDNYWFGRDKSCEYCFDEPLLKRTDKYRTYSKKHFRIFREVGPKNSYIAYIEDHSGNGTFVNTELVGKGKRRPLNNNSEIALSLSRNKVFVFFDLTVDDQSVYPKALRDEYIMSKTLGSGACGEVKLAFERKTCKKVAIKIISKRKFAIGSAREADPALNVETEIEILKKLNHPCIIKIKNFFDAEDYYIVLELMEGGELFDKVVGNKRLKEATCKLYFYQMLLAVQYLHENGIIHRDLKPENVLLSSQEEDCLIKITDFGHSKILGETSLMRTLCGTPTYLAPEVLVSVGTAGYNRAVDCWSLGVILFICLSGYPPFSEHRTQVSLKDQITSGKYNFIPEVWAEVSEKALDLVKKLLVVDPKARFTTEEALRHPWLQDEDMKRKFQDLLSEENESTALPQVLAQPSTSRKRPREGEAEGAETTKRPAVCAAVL
# Method in brief: as §1
# PKA = PKA (Homo sapiens, UniProt P17612); experiment: Kinase enzyme assay; type: biochemical; details: read-out: activity remaining
# [2] = tested on: LNCaP human prostate cancer cells; experiment: 96-hour SRB antiproliferative assay; type: cell-based; details: read-out: GI50 for growth inhibition (mean±SD)
# Method in brief: (§2)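 Cells attached for 36 h before treatment so they were in exponential growth. Test compound came from a 10 mM DMSO stock. Growth was measured by sulforhodamine B staining after 96 h of exposure. GI50 was derived by a previously published method and reported as mean ± SD of 3–5 independent experiments.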
# [3] = tested on: PTEN-null U87MG human glioblastoma cells; experiment: Flow cytometry cell cycle analysis; type: cell-based
# [4] = tested on: PTEN-null U87MG human glioblastoma xenografts; experiment: Antitumor activity in human tumor xenograft; type: in vivo, mice; details: 25 mg/kg i.p. × 5 of 7 days
# Method in brief: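 U87MG cells (2 × 10⁶) were injected s.c. into the right flank of 6–8-week-old female […] mice. Mice were randomized at ~100 mm³ mean tumor volume and given test compound i.p. or vehicle (10% DMSO, 5% Tween 20, 85% saline). Body weight and caliper tumor diameters were recorded three times weekly. Volume = 4/3π[(d1+d2)/4]³; tumors were excised and weighed at study end.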
# [5] = tested on: PC3 and LNCaP prostate cancer cell lines, HCT116 colorectal cancer cells and MCF7 human breast cancer cells; type: cell-based; details: one hour exposure, 3 or 10 µM
# Method in brief: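 PC3, LNCaP, HCT116 and MCF7 cells were exposed for 1 h to 3 or 10 µM test compound. Controls were DMSO and LY294002 (30 µM, 1 h). Lysates were run on 10% Tris-glycine gels, transferred to PVDF and blocked in 5% milk/Tris-NaCl-Tween. Primary antibodies were applied overnight at 4 °C, then HRP secondaries for 1 h, with ECL detection. GAPDH served as loading control.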
# [6] = tested on: U87MG human glioblastoma cells; experiment: Immunoblotting of AKT biomarkers and cell cycle proteins; type: cell-based
# Method in brief: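 U87MG cells were exposed for 1 h to increasing test-compound concentrations, or to one fixed concentration sampled at intervals up to 48 h. Controls were DMSO and LY294002 (30 µM, 1 h). Phospho and total AKT, GSK3β, PRAS40, FOXO1/3a, S6RP, cyclin D1, p21 and p27 were immunoblotted (10% Tris-glycine gels, PVDF, overnight 4 °C primaries, ECL). GAPDH served as loading control.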
# [7] = tested on: HER2-positive, PIK3CA-mutant BT474 human breast cancer xenografts; experiment: Antitumor activity in human tumor xenograft; type: in vivo, mice; details: 40 mg/kg bid × 5 of 7 days
# Method in brief: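 BT474 cells (5 × 10⁶) in medium mixed 1:1 with matrigel were implanted into mammary fat pads of female mice. Estradiol pellets (0.025 mg, 90-day release) had been placed s.c. 3 days earlier. Mice were randomized at ~100 mm³ mean tumor volume. Dosing was 40 mg/kg i.p. twice daily for 5 days versus vehicle (10% DMSO, 5% Tween 20, 85% saline). Tumors (calipers) and body weight were measured thrice weekly.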
# [8] = tested on: U87MG human glioblastoma xenografts; experiment: Pharmacodynamic AKT biomarker immunoblotting in tumor xenografts; type: in vivo, mice; details: 50 mg/kg i.p. × 4 days
# Method in brief: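 Mice bearing s.c. U87MG xenografts received 50 mg/kg i.p. daily for 4 days. Tumors were harvested 2 and 6 h after the last dose; protein was measured by Bradford and tumors were immunoblotted. Each phosphoprotein/total protein ratio was normalized to GAPDH and expressed relative to vehicle controls (=1.0). Data are mean ± SE of 3–5 determinations.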
# [9] = tested on: PC3 human prostate cancer cells; experiment: 96-hour SRB antiproliferative assay; type: cell-based; details: read-out: GI50 for growth inhibition (mean±SD)
# Method in brief: as §2
# [10] = Pharmacokinetics after single dose of 25 mg/kg; type: in vivo, mice
# Method in brief: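 Mice bearing HCT116 xenografts received a single 25 mg/kg dose i.v., i.p. or p.o. Plasma and tumor were sampled over time, 3–5 mice per time point. Drug was extracted with methanol and quantified by LC-MS on a Synergi-Polar RP column (0.1% formic acid/methanol gradient, 0.6 ml/min, 12 min). Data are mean ± SE.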
# [11] = tested on: U87MG human glioblastoma cells; experiment: 96-hour SRB antiproliferative assay; type: cell-based; details: U-87 MG, read-out: GI50 for growth inhibition (mean±SD)
# Method in brief: as §2
# Rock-II, sequence (O75116 whole entry): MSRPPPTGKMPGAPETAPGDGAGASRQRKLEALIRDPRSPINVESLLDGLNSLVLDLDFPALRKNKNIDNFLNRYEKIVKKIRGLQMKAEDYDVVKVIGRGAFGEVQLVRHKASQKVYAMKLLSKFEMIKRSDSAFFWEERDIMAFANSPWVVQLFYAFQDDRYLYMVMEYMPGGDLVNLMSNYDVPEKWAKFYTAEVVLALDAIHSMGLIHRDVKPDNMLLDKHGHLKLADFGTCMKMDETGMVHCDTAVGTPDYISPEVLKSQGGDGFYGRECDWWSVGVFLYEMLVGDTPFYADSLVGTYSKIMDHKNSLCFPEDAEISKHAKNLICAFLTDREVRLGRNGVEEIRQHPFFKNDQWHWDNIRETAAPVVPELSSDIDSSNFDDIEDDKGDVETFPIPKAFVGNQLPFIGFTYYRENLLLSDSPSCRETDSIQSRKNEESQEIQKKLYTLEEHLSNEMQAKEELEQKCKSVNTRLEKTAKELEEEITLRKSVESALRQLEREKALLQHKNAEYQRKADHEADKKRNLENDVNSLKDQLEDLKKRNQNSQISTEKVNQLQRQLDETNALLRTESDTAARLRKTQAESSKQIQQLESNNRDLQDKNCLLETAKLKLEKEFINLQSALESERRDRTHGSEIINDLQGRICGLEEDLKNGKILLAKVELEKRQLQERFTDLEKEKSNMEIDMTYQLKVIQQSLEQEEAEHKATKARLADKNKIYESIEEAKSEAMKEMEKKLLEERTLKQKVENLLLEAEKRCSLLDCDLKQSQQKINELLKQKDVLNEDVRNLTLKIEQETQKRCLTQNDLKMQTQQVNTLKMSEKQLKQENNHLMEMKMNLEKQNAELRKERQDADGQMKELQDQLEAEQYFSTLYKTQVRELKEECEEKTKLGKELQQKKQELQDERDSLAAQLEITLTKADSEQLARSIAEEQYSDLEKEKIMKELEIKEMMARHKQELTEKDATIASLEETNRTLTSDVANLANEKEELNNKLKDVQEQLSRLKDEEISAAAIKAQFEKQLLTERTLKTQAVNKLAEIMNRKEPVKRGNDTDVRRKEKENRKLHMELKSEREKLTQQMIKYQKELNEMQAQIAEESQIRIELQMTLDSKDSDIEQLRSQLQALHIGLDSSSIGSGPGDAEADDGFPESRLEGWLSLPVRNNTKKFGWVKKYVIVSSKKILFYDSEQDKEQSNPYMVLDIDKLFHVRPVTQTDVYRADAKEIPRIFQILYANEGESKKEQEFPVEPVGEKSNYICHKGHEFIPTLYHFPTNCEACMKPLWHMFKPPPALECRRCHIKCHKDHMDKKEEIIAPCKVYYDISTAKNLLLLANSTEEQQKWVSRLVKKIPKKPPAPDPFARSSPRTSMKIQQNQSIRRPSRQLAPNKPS
smiles,measurement,setting,value
"NC1(Cc2ccc(Cl)cc2)CCN(c2ncnc3[nH]ccc23)CC1 [CCT128930, 4-(4-chlorobenzyl)-1-(7H-pyrrolo[2,3-d]pyrimidin-4-yl)piperidin-4-amine]",remaining activity at 10 µM,Rock-II,< 25%
same,remaining activity at 10 µM,p70S6K,< 25%
same,cross-reactivity with 47 other kinases,[1],minimal cross-reactivity
same,remaining activity at 10 µM,CHK2,< 25%
same,remaining activity at 10 µM,PKA,< 25%
same,GI50,[2],350 nM
same,G2/M cells,"[3]; 1 × GI50, 24 hours, DMSO control 16.7%",18.9%
same,S phase cells,"[3]; 1 × GI50, 24 hours, DMSO control 32.3%",13.2%
same,G0/G1 phase cells,"[3]; 1 × GI50, 24 hours, DMSO control 46.4%",63.2%
same,G2/M phase cells,"[3]; 3 × GI50 (18.9µM), 24 hours, DMSO control 17.8%",30.5%
same,S phase cells,"[3]; 3 × GI50 (18.9µM), 24 hours, DMSO control 36.6%",2.0%
same,G0/G1 phase cells,"[3]; 3 × GI50 (18.9µM), 24 hours, DMSO control 43.6%",64.8%
same,weight loss,[4],no weight loss
same,pSer473 AKT,[5],induction
same,pSer9 GSK3β,[5]; all four cell lines,Decreased phosphorylation
same,pSer240/244 S6RP,[5]; all four cell lines,decreased
same,cyclin D1 over time,[6]; 18.9 μM,decreased after 8 hours
same,pSer473 AKT over time,"[6]; 18.9 μM (3× GI50), after 30 minutes, sustained for 48 hours",increase in phosphorylation
same,pThr32 FOXO3a phosphorylation,"[6]; 18.9 μM, after one hour exposure",marked decrease
same,pSer235/236 S6RP signal over time,"[6]; 18.9 μM, decrease at 30 minutes",complete loss after 2 hours
same,pSer240/244 S6RP signal over time,"[6]; 18.9 μM, decreased from 4 hours",abolished after 8 hours
same,pSer9 GSK3β phosphorylation over time,"[6]; 18.9 μM, from 30 minutes, sustained at least 24 hours, recovery at 48 hours",rapid and profound loss
same,pThr246 PRAS40 over time,"[6]; 18.9 μM, from 30 minutes, sustained throughout 48 hours",marked loss in phosphorylation
same,CDK inhibitor p27 over time,"[6]; 18.9 μM, from 2 hours",induction
same,"exposure sufficient to markedly inhibit phosphorylation of GSK3β, S6RP, FOXO1 and PRAS40",[6]; 1 hour,5 to 10 µM
same,concentration decreasing cyclin D1 expression,[6]; 1 h treatment,≥ 40 µM
same,"concentration inhibiting direct substrates of AKT (Ser9 GSK3β, pThr246 PRAS40 and pT24 FOXO1/p32 FOXO3a)",[6]; 1 h treatment,≥ 5 μM
same,concentration inhibiting downstream target pSer235/236 S6RP,[6]; 1 h treatment,≥ 10 μM
same,effect on pSer240/244 S6RP,"[6]; 1 h treatment, increasing concentrations",minimal effects
same,concentration up to which AKT phosphorylation at serine 473 is induced,"[6]; 1 h treatment, decrease at higher concentrations",up to 20 μM
same,apoptosis as measured by PARP cleavage,[6]; after CCT128930 treatment (Supplementary Figure 2),increase
same,antitumor effect,[7],complete growth arrest
same,"body weight nadir, % of the initial body weight",[7]; day 15 of treatment,94.8%
same,phosphorylation of Ser9 GSK3β,[8]; 2 and 6 hours (P<0.001 and P<0.01),significant decreases
same,phosphorylation of Ser235/236 S6RP,[8]; 2 and 6 hours (P<0.05 and P<0.01),significant decreases
same,phosphorylation of Thr246 PRAS40,[8]; 2 and 6 hours (P<0.05 and P<0.05),significant decreases
same,Ser473 phosphorylation on AKT,[8]; 2 and 6 hours after last dose (P<0.001 and P<0.01),significant increase
same,GI50,[9],1900 nM
same,peak tumor concentration,"[10]; 25 mg/kg i.p., HCT116 human colon tumor xenograft",8 µM
same,AUC0-∞ tumor,"[10]; 25 mg/kg i.p., HCT116 tumor xenograft",25.8 µMh
same,administered dose recovered unaltered in urine,"[10]; 25 mg/kg i.p., after 24 hours (data not shown)",0.23%
same,AUC0-∞ plasma,"[10]; 25 mg/kg i.p., mice",1.3 µMh
same,AUC0-∞ plasma,"[10]; 25 mg/kg i.v., mice",4.6 µMh
same,peak concentration in plasma,"[10]; 25 mg/kg i.v., mice",6.4 µM
same,peak plasma concentration,"[10]; 25 mg/kg p.o., mice",0.43 µM
same,GI50,[11],6300 nM
